{"source": "ChEMBL document CHEMBL1138658", "about": "“Novel 2-aminotetralin and 3-aminochroman derivatives as selective serotonin 5-HT7 receptor agonists and antagonists” (J Med Chem, 2004)", "key": {"[1]": {"target": "T1, Adrenergic receptor alpha-2 (Rattus norvegicus, UniProt P22086+P19328+P22909)", "T1 sequence (P22086 whole entry)": "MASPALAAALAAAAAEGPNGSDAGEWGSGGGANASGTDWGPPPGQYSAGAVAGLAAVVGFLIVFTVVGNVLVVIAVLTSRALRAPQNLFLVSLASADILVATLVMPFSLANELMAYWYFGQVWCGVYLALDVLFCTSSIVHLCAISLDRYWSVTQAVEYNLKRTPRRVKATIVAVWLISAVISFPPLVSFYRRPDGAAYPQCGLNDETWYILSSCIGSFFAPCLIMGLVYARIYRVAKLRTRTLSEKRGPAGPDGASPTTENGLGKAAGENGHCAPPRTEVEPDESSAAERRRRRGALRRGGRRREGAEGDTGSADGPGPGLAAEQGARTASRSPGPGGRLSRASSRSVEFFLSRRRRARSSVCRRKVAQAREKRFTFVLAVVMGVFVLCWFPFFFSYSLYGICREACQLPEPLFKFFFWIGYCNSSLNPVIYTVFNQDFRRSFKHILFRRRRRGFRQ", "T1 sequence (P19328 whole entry)": "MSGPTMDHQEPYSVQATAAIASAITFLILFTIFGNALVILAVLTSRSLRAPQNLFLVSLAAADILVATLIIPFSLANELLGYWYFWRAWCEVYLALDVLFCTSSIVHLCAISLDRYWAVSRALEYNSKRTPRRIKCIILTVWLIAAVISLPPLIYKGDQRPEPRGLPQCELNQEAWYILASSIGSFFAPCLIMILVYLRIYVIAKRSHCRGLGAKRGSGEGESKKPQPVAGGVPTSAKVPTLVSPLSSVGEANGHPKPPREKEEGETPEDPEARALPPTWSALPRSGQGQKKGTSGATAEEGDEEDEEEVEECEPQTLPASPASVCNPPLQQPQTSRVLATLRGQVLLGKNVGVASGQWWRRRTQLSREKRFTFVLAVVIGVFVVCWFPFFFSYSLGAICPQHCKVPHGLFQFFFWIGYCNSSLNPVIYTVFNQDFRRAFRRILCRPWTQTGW", "T1 sequence (P22909 whole entry)": "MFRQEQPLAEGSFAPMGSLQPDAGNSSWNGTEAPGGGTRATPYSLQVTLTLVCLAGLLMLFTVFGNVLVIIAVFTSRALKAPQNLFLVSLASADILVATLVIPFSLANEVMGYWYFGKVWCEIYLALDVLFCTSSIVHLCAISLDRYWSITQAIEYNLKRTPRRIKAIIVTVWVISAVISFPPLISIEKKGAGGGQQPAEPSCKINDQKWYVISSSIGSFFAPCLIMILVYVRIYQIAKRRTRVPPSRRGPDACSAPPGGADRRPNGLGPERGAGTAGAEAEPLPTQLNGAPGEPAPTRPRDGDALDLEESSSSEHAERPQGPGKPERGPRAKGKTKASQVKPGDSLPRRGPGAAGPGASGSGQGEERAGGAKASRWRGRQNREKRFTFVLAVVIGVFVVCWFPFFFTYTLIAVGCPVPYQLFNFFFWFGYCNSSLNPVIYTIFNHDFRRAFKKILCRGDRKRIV", "test": "Inhibition of [3H]RX-821002 binding to rat cortex Alpha 2 receptor"}, "[2]": {"test": "Inhibition of [3H]- LSD binding to 5-HT5 receptor expressed in CHO cells", "type": "cell-based"}, "[3]": {"target": "Adrenergic receptor beta (Rattus norvegicus, UniProt P18090+P10608+P26255)", "test": "Inhibition of [3H]DHA binding to rat cortex Beta receptor"}, "[4]": {"target": "Serotonin 3 (5-HT3) receptor", "test": "Inhibition of [3H]GR-65630 binding to rabbit ileum muscularis 5-HT3 receptor", "type": "tissue-based, Oryctolagus cuniculus"}, "[5]": {"target": "5-hydroxytryptamine receptor 4 (Cavia porcellus, UniProt O70528)", "sequence (O70528 whole entry)": "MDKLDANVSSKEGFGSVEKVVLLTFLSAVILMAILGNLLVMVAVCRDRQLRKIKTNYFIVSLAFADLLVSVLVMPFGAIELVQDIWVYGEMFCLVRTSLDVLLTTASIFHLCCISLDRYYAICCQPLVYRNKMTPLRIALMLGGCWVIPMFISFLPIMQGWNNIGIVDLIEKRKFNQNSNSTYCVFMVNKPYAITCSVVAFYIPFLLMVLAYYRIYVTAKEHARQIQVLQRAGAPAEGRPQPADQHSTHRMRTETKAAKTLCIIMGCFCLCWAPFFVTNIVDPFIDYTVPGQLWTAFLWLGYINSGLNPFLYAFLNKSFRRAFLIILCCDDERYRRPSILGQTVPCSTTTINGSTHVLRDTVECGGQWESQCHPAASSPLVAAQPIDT", "test": "Inhibition of [3H]- GR-113808 binding to guinea pig striatum 5-HT4 receptor", "type": "tissue-based"}, "[6]": {"target": "T2, 5-hydroxytryptamine receptor 6 (Rattus norvegicus, UniProt P31388)", "T2 sequence (P31388 whole entry)": "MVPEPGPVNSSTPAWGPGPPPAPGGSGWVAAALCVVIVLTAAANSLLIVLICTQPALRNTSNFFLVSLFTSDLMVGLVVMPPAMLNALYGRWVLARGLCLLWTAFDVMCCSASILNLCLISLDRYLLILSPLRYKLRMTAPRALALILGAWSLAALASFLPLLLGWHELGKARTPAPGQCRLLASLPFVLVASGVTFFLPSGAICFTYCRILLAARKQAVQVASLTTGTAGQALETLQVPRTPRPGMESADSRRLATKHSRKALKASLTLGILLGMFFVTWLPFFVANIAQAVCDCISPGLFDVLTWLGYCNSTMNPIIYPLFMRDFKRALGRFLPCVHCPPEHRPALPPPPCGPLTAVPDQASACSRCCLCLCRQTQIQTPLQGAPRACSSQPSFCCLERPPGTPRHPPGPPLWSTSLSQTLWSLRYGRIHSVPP", "test": "Inhibition of [3H]5-HT binding to rat 5-HT6 receptor"}, "[7]": {"target": "5-hydroxytryptamine receptor 7 (Rattus norvegicus, UniProt P32305)", "sequence (P32305 whole entry)": "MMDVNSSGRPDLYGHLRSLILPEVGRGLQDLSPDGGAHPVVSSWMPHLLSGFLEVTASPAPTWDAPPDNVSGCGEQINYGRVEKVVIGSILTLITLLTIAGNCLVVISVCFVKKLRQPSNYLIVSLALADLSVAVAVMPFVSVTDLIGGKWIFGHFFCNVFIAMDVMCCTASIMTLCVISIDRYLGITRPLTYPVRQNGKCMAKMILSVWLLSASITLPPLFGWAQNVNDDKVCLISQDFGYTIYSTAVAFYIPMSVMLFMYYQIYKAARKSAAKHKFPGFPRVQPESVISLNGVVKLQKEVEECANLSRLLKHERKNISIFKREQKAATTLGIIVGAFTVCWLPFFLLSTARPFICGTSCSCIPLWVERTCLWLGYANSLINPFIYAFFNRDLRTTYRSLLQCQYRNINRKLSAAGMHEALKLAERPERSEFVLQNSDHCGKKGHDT", "test": "Inhibition of [3H]-5-HT binding to rat 5-hydroxytryptamine 7 receptor", "procedure,_shortened": "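Rat 5-HT7 receptor expressed in CHO or Sf9 cells; [3H]-5-HT radioligand displacement.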"}, "[8]": {"target": "T2, 5-hydroxytryptamine receptor 6", "test": "Inhibition of [3H]-5-HT binding to rat 5-HT6 receptor"}}, "data": [{"compound": "COc1cccc(OC)c1-c1cccc2c1CC[C@H](N(C)C)C2", "values": [{"measurement": "Ki", "setting": "[1]", "value": 188, "unit": "nM"}, {"measurement": "Ki", "setting": "[2]", "value": 65, "unit": "nM"}, {"measurement": "Ki", "setting": "[3]", "value": "> 1000", "unit": "nM"}, {"measurement": "IC50", "setting": "[4]", "value": "> 1000", "unit": "nM"}, {"measurement": "IC50", "setting": "[5]", "value": "> 1000", "unit": "nM"}, {"measurement": "IC50", "setting": "[6]", "value": "> 1000", "unit": "nM"}, {"measurement": "Ki", "setting": "[7]", "value": 2.55, "unit": "nM"}]}, {"compound": "CCCN(CCC)[C@H]1CCc2c(cccc2-c2c(OC)cccc2OC)C1", "values": [{"measurement": "Ki", "setting": "[1]", "value": 2090, "unit": "nM"}, {"measurement": "Ki", "setting": "[3]", "value": "> 1000", "unit": "nM"}, {"measurement": "Ki", "setting": "[8]", "value": "> 900", "unit": "nM"}, {"measurement": "Ki", "setting": "[7]", "value": 7.9, "unit": "nM"}]}]}
